In data set [1] the test system is SJSA-1 cells. Kind of data set: SJSA-1 cellular assay. To be noted: tested up to 30 μM. Type of data set: cell-based.
In a further data set the target is MDM2 (Homo sapiens, UniProt Q00987). The data set can be described thus: TR-FRET competition. Type of data set: binding.
The next data set concerns the target T1, MDM4 (Homo sapiens, UniProt O15151).
T1 sequence (O15151 2-185): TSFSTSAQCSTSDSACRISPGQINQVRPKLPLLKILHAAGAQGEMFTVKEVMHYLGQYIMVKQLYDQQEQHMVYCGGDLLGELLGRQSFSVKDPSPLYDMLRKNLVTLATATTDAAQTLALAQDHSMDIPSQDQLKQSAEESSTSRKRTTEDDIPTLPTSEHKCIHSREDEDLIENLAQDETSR
The data set can be described thus: TR-FRET competition. Conditions: His(96) of MDM2 replaced by proline in MDM4. Type of data set: binding. (In general: In TR-FRET formats the signal depends on donor and acceptor labels being close together.)

Data set [2] relates to SJSA-1 cells. Kind of data set: WST-1 cell proliferation assay in SJSA-1 cells. Type of data set: cell-based. Conditions: Homo sapiens, SJSA-1, 24 h, read-out: GI50 growth inhibition. A digest of the protocol: (§1)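 Cells were exposed for 24 h to varying concentrations of the synthesized macrocyclic peptide MDM2 inhibitors, and proliferation was read out by the WST-1 assay. The same test was run in MDM2-dependent SJSA-1 cells and in p53-mutant SW-480 cells, the latter as a control line. A small-molecule MDM2 inhibitor served as the positive control.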
A general note: Formazan colour is commonly taken as a measure of viable cells.

The test system of data set [3] is nuclear MDM2 in SJSA-1 cells. The data set can be described thus: MDM2 immunofluorescence. Format: cell-based. To be noted: 4 hours.
In another data set the test system is SW-480 cells. The data set can be described thus: WST-1 cell proliferation assay in SW-480 cells. To be noted: p53-mutant SW-480 cells, 24 hours. Type of data set: cell-based. In short, it runs like this:
as §1

Where a SMILES comes first, the peptide text is derived from it. Bridges are numbered along the chain shown (N, C = ends). [ ]: non-standard residue; d: D form. Bip = N[C@@H](Cc1ccc(-c2ccccc2)cc1)C(=O)O; NMeS = CN[C@@H](CO)C(=O)O A value given as a limit tells only on which side of the number the result lay.

Chain of MDM2 (Q00987 2-188): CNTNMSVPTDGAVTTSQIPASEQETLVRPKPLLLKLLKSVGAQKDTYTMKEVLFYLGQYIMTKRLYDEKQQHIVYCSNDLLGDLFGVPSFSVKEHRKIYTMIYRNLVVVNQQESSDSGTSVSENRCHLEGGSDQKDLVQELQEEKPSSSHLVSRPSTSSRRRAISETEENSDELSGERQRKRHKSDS

Usually IC50 stands for the concentration that inhibits the measured activity by half. Lower therefore signals greater potency in that assay. The term Ki denotes a measure of affinity in units of concentration, obtained from inhibition or displacement. Read a low Ki as higher affinity. Turning to `CC(C)[C@@H]1NC(=O)[C@H](CO)NC(=O)[C@H](CO)NC(=O)[C@H](CO)N(C)C(=O)[C@H](CC(=O)O)NC(=O)[C@H](CO)NC(=O)[C@H](Cc2ccccc2)NC(=O)CSC[C@@H](C(=O)NCC(N)=O)NC(=O)[C@H](CC(N)=O)NC(=O)[C@H](CCCNC(=N)N)NC(=O)[C@H](Cc2ccc(-c3ccccc3)cc2)NC(=O)[C@H](Cc2ccc(-c3ccccc3)cc2)NC(=O)[C@H](CC(N)=O)NC(=O)[C@@H]2CCCN2C1=O` [CMR19] ({CH2CO}-FSD[NMeS]SSVPN[Bip][Bip]RNCG-NH2; thioether N-14), the “cytotoxic response on SJSA-1 cells” value in the data set on SJSA-1 cells [1] was “did not observe any cytotoxic response”. At MDM2, the IC50 is 0.18 nM and the Ki came out at 0.15 nM. The “loss in affinity for MDM4 versus MDM2” value on MDM4 was “more than thousand fold loss in affinity”.

Broadly, the GI50 is the concentration that inhibits growth by half. In the case of `COc1cc2c(cc1OC(C)C)[C@H](c1ccc(Cl)cc1)N(c1ccc(N(C)C[C@H]3CC[C@H](N4CCN(C)C(=O)C4)CC3)cc1)C(=O)C2` [CGM097], the GI50 with SJSA-1 cells [2] is approximately 1000 nM.

For `CC(C)[C@@H]1NC(=O)[C@H](CO)NC(=O)[C@H](CO)NC(=O)[C@H](CO)N(C)C(=O)[C@H](CC(=O)O)NC(=O)[C@H](CO)NC(=O)[C@H](Cc2ccccc2)NC(=O)CSC[C@@H](C(=O)NCC(N)=O)NC(=O)[C@H](CC(N)=O)NC(=O)[C@H](CCCNC(=N)N)NC(=O)[C@H](C)NC(=O)[C@H](Cc2ccc(-c3ccccc3)cc2)NC(=O)[C@H](CC(N)=O)NC(=O)[C@@H]2CCCN2C1=O` [MMS95] ({CH2CO}-FSD[NMeS]SSVPN[Bip]ARNCG-NH2; thioether N-14), on MDM2, the IC50 was more than 10000 nM and the “binding to MDM2 in the TR-FRET assay” value is reported as “no binding”. Moreover, the “concentration-dependent enrichment of nuclear MDM2 (quantified fluorescence)” value in data set [3] (0.4-10 µM) is “does not”. For the same compound, the “enrichment of MDM2 in the nuclei compared to the DMSO control” value in data set [3] (37 °C, immunofluorescence) was “did not result in increased nuclear staining”.

With `CC(=O)N[C@@H](CSSC[C@H](N)C(=O)NCCOCCOCC(=O)NCCOCCOCC(=O)N[C@H]1CCCCNC(=O)CC[C@@H](C(N)=O)NC(=O)[C@H](CCCNC(=N)N)NC(=O)[C@@H](CCCNC(=N)N)NC(=O)[C@H](CCCNC(=N)N)NC(=O)[C@@H](CCCNC(=N)N)NC(=O)[C@H](CCCNC(=N)N)NC(=O)[C@@H](CCCNC(=N)N)NC(=O)[C@H](CCCNC(=N)N)NC(=O)[C@@H](CCCNC(=N)N)NC(=O)[C@H](CCCNC(=N)N)NC(=O)[C@@H](CCCNC(=N)N)NC1=O)C(=O)NCCCC[C@H](NC(=O)CNC(=O)[C@@H]1CSCC(=O)N[C@@H](Cc2ccccc2)C(=O)N[C@@H](CO)C(=O)N[C@@H](CC(=O)O)C(=O)N(C)[C@@H](CO)C(=O)N[C@@H](CO)C(=O)N[C@@H](CO)C(=O)N[C@@H](C(C)C)C(=O)N2CCC[C@H]2C(=O)N[C@@H](CC(N)=O)C(=O)N[C@@H](Cc2ccc(-c3ccccc3)cc2)C(=O)N[C@@H](Cc2ccc(-c3ccccc3)cc2)C(=O)N[C@@H](CCCNC(=N)N)C(=O)N[C@@H](CC(N)=O)C(=O)N1)C(N)=O` [CMR19-cR10], the growth inhibitory effect result in the data set on SW-480 cells was “no growth inhibition”.
